From ChEMBL document CHEMBL1154352, “Toll-like receptor 7 selective synthetic oligoribonucleotide agonists: synthesis and structure-activity relationship studies” (J Med Chem, 2009)
Activity calls are given as the source filed them. The rule behind the calls is not given here.

Key:
[1] = target: Toll-like receptor 3 (Homo sapiens) (UniProt O15455); test: Activation of human TLR3 expressed in HEK293 assessed as induction of NF-kappaB activity reporter gene assay; assay type: cell-based
PBMC [2] = test: Immunomodulatory activity in human PBMC assessed as induction of IFN-alpha at 100 ug/ml after 24 hrs
[3] = target: T1, Toll-like receptor 9 (Mus musculus) (UniProt Q9EQU3); test: Activation of mouse TLR9 expressed in HEK293 assessed as induction of NF-kappaB activity reporter gene assay; assay type: cell-based
T1 sequence (whole entry): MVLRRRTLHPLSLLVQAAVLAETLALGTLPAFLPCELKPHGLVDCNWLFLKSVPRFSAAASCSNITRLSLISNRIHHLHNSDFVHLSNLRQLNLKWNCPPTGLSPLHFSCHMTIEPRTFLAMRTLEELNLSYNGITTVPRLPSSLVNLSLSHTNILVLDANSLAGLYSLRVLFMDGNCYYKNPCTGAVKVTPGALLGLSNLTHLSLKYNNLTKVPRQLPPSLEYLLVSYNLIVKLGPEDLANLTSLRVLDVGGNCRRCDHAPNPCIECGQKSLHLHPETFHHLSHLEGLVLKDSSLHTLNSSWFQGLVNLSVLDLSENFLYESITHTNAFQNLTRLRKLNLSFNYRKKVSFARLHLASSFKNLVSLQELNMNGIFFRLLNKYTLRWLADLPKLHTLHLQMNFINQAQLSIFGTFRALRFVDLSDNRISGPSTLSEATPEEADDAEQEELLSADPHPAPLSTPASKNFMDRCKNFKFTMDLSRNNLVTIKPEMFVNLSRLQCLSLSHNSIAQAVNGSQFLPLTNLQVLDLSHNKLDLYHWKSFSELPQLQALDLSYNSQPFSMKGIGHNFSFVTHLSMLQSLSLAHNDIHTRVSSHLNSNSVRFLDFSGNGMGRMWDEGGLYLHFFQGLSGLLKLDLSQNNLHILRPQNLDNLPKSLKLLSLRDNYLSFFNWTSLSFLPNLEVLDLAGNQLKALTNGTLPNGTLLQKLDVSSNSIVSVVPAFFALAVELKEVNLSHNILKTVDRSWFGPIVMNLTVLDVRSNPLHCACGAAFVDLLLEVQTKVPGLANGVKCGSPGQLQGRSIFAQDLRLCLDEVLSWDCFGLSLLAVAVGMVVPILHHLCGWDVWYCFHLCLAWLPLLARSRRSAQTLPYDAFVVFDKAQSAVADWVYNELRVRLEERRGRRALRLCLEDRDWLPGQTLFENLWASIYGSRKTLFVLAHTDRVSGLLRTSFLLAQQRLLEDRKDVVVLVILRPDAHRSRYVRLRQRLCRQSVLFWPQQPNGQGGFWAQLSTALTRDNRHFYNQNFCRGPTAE

PBMC [4] = test: Immunomodulatory activity in human PBMC assessed as induction of IL12 at 100 ug/ml after 24 hrs; assay type: functional, cell-based
Summary of the method: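 Human PBMCs plated at 5 × 10^6 cells/mL; compounds dissolved in PBS added at various concentrations, 37 °C for 24 h. Supernatant cytokines/chemokines quantified with human Luminex multiplex kit.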

Chain of Toll-like receptor 3 (Homo sapiens) (O15455 whole entry): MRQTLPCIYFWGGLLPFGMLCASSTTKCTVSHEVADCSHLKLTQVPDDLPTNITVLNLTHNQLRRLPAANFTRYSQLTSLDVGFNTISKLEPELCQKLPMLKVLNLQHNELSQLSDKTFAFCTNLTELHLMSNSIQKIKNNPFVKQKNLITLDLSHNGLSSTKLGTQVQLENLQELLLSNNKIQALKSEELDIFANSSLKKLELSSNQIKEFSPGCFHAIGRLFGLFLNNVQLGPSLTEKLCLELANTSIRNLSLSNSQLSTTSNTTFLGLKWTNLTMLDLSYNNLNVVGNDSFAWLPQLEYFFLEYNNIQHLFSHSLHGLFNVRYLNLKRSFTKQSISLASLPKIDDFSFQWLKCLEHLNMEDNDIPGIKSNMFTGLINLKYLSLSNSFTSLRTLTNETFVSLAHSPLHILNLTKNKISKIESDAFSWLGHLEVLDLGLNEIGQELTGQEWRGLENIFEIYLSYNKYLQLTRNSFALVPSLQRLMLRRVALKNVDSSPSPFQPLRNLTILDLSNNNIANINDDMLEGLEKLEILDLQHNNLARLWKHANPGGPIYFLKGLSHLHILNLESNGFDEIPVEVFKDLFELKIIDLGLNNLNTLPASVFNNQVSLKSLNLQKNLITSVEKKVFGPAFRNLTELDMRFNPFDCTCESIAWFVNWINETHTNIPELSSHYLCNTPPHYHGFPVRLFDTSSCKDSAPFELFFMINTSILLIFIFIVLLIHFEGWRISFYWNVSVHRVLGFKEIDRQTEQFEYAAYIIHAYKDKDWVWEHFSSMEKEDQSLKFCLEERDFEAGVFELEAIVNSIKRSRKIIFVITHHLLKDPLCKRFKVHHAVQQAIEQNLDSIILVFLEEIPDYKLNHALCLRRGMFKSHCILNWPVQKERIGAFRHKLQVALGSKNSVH

Row | Activity [1] | Activity [3] | Compound | IFN-alpha (PBMC [2]) [pg/mL] | Activity (PBMC [4]) [pg/mL]
1 | inactive | inactive | Nc1ccn([C@@H]2O[C@H](CO)[C@@H](OP(=O)(S)OC[C@H]3O[C@@H](n4ccc(=O)[nH]c4=O)[C@H](O)[C@@H]3OP(=O)(S)OC[C@H]3O[C@@H](n4ccc(=O)[nH]c4=O)[C@H](O)[C@@H]3OP(=O)(S)OC[C@H]3O[C@@H](n4ccc5c(=O)[nH]c(N)nc54)[C@H](O)[C@@H]3OP(=O)(S)OC[C@H]3O[C@@H](n4ccc(=O)[nH]c4=O)[C@H](O)[C@@H]3OP(=O)(S)OC[C@H]3O[C@@H](n4ccc5c(=O)[nH]c(N)nc54)[C@H](O)[C@@H]3OP(=O)(S)OC[C@H]3O[C@@H](n4cnc5c(N)ncnc54)[C@H](O)[C@@H]3OP(=O)(S)OC[C@H]3O[C@@H](n4ccc5c(=O)[nH]c(N)nc54)[C@H](O)[C@@H]3OP(=O)(S)OC[C@H]3O[C@@H](n4ccc(N)nc4=O)[C@H](O)[C@@H]3OP(=O)(S)OC[C@H]3O[C@@H](n4ccc(=O)[nH]c4=O)[C@H](O)[C@@H]3OP(=O)(S)OC[C@H]3O[C@@H](n4ccc(=O)[nH]c4=O)[C@H](O)[C@@H]3OP(=O)(S)OCC(O)COP(=O)(S)O[C@H]3[C@@H](O)[C@H](n4ccc(=O)[nH]c4=O)O[C@@H]3COP(=O)(S)O[C@H]3[C@@H](O)[C@H](n4ccc(=O)[nH]c4=O)O[C@@H]3COP(=O)(S)O[C@H]3[C@@H](O)[C@H](n4ccc(N)nc4=O)O[C@@H]3COP(=O)(S)O[C@H]3[C@@H](O)[C@H](n4ccc5c(=O)[nH]c(N)nc54)O[C@@H]3COP(=O)(S)O[C@H]3[C@@H](O)[C@H](n4cnc5c(N)ncnc54)O[C@@H]3COP(=O)(S)O[C@H]3[C@@H](O)[C@H](n4ccc5c(=O)[nH]c(N)nc54)O[C@@H]3COP(=O)(S)O[C@H]3[C@@H](O)[C@H](n4ccc(=O)[nH]c4=O)O[C@@H]3COP(=O)(S)O[C@H]3[C@@H](O)[C@H](n4ccc5c(=O)[nH]c(N)nc54)O[C@@H]3COP(=O)(S)O[C@H]3[C@@H](O)[C@H](n4ccc(=O)[nH]c4=O)O[C@@H]3COP(=O)(S)O[C@H]3[C@@H](O)[C@H](n4ccc(=O)[nH]c4=O)O[C@@H]3COP(=O)(S)O[C@H]3[C@@H](O)[C@H](n4ccc(N)nc4=O)O[C@@H]3CO)[C@H]2O)c(=O)n1 (stereo partly specified) | 138 | 1020
2 | inactive | inactive | Nc1ccn([C@@H]2O[C@H](COP(=O)(S)O[C@H]3[C@@H](O)[C@H](n4cnc5c(N)ncnc54)O[C@@H]3COP(=O)(S)O[C@H]3[C@@H](O)[C@H](n4cnc5c(N)ncnc54)O[C@@H]3CO)[C@@H](OP(=O)(S)OC[C@H]3O[C@@H](n4ccc(=O)[nH]c4=O)[C@H](O)[C@@H]3OP(=O)(S)OC[C@H]3O[C@@H](n4ccc5c(=O)[nH]c(N)nc54)[C@H](O)[C@@H]3OP(=O)(S)OC[C@H]3O[C@@H](n4cnc5c(N)ncnc54)[C@H](O)[C@@H]3OP(=O)(S)OC[C@H]3O[C@@H](n4cnc5c(N)ncnc54)[C@H](O)[C@@H]3OP(=O)(S)OC[C@H]3O[C@@H](n4ccc5c(=O)[nH]c(N)nc54)[C@H](O)[C@@H]3OP(=O)(S)OC[C@H]3O[C@@H](n4ccc(N)nc4=O)[C@H](O)[C@@H]3OP(=O)(S)OC[C@H]3O[C@@H](n4ccc(=O)[nH]c4=O)[C@H](O)[C@@H]3OP(=O)(S)OC[C@H]3O[C@@H](n4ccc(=O)[nH]c4=O)[C@H](O)[C@@H]3OP(=O)(S)OCC(O)COP(=O)(S)O[C@H]3[C@@H](O)[C@H](n4ccc(=O)[nH]c4=O)O[C@@H]3COP(=O)(S)O[C@H]3[C@@H](O)[C@H](n4ccc(=O)[nH]c4=O)O[C@@H]3COP(=O)(S)O[C@H]3[C@@H](O)[C@H](n4ccc(N)nc4=O)O[C@@H]3COP(=O)(S)O[C@H]3[C@@H](O)[C@H](n4ccc5c(=O)[nH]c(N)nc54)O[C@@H]3COP(=O)(S)O[C@H]3[C@@H](O)[C@H](n4cnc5c(N)ncnc54)O[C@@H]3COP(=O)(S)O[C@H]3[C@@H](O)[C@H](n4cnc5c(N)ncnc54)O[C@@H]3COP(=O)(S)O[C@H]3[C@@H](O)[C@H](n4ccc5c(=O)[nH]c(N)nc54)O[C@@H]3COP(=O)(S)O[C@H]3[C@@H](O)[C@H](n4ccc(=O)[nH]c4=O)O[C@@H]3COP(=O)(S)O[C@H]3[C@@H](O)[C@H](n4ccc(N)nc4=O)O[C@@H]3COP(=O)(S)O[C@H]3[C@@H](O)[C@H](n4cnc5c(N)ncnc54)O[C@@H]3COP(=O)(S)O[C@H]3[C@@H](O)[C@H](n4cnc5c(N)ncnc54)O[C@@H]3CO)[C@H]2O)c(=O)n1 (stereo partly specified) | 84.5 | 260
3 | inactive | inactive | Nc1ccn([C@@H]2O[C@H](CO)[C@@H](OP(=O)(S)OC[C@H]3O[C@@H](n4ccc(=O)[nH]c4=O)[C@H](O)[C@@H]3OP(=O)(S)OC[C@H]3O[C@@H](n4ccc5c(=O)[nH]c(N)nc54)[C@H](O)[C@@H]3OP(=O)(S)OC[C@H]3O[C@@H](n4cnc5c(N)ncnc54)[C@H](O)[C@@H]3OP(=O)(S)OC[C@H]3O[C@@H](n4ccc(N)nc4=O)[C@H](O)[C@@H]3OP(=O)(S)OC[C@H]3O[C@@H](n4ccc5c(=O)[nH]c(N)nc54)[C@H](O)[C@@H]3OP(=O)(S)OC[C@H]3O[C@@H](n4cnc5c(N)ncnc54)[C@H](O)[C@@H]3OP(=O)(S)OC[C@H]3O[C@@H](n4ccc5c(=O)[nH]c(N)nc54)[C@H](O)[C@@H]3OP(=O)(S)OC[C@H]3O[C@@H](n4ccc(N)nc4=O)[C@H](O)[C@@H]3OP(=O)(S)OC[C@H]3O[C@@H](n4ccc(=O)[nH]c4=O)[C@H](O)[C@@H]3OP(=O)(S)OC[C@H]3O[C@@H](n4ccc(=O)[nH]c4=O)[C@H](O)[C@@H]3OP(=O)(S)OCC(O)COP(=O)(S)O[C@H]3[C@@H](O)[C@H](n4ccc(=O)[nH]c4=O)O[C@@H]3COP(=O)(S)O[C@H]3[C@@H](O)[C@H](n4ccc(=O)[nH]c4=O)O[C@@H]3COP(=O)(S)O[C@H]3[C@@H](O)[C@H](n4ccc(N)nc4=O)O[C@@H]3COP(=O)(S)O[C@H]3[C@@H](O)[C@H](n4ccc5c(=O)[nH]c(N)nc54)O[C@@H]3COP(=O)(S)O[C@H]3[C@@H](O)[C@H](n4cnc5c(N)ncnc54)O[C@@H]3COP(=O)(S)O[C@H]3[C@@H](O)[C@H](n4ccc5c(=O)[nH]c(N)nc54)O[C@@H]3COP(=O)(S)O[C@H]3[C@@H](O)[C@H](n4ccc(N)nc4=O)O[C@@H]3COP(=O)(S)O[C@H]3[C@@H](O)[C@H](n4cnc5c(N)ncnc54)O[C@@H]3COP(=O)(S)O[C@H]3[C@@H](O)[C@H](n4ccc5c(=O)[nH]c(N)nc54)O[C@@H]3COP(=O)(S)O[C@H]3[C@@H](O)[C@H](n4ccc(=O)[nH]c4=O)O[C@@H]3COP(=O)(S)O[C@H]3[C@@H](O)[C@H](n4ccc(N)nc4=O)O[C@@H]3CO)[C@H]2O)c(=O)n1 (stereo partly specified) | 106 | 519
4 | inactive | inactive | Nc1ccn([C@@H]2O[C@H](COP(=O)(S)O[C@H]3[C@@H](O)[C@H](n4cnc5c(N)ncnc54)O[C@@H]3CO)[C@@H](OP(=O)(S)OC[C@H]3O[C@@H](n4ccc5c(=O)[nH]c(N)nc54)[C@H](O)[C@@H]3OP(=O)(S)OC[C@H]3O[C@@H](n4ccc(N)nc4=O)[C@H](O)[C@@H]3OP(=O)(S)OC[C@H]3O[C@@H](n4ccc(=O)[nH]c4=O)[C@H](O)[C@@H]3OP(=O)(S)OC[C@H]3O[C@@H](n4ccc5c(=O)[nH]c(N)nc54)[C@H](O)[C@@H]3OP(=O)(S)OC[C@H]3O[C@@H](n4cnc5c(N)ncnc54)[C@H](O)[C@@H]3OP(=O)(S)OC[C@H]3O[C@@H](n4ccc5c(=O)[nH]c(N)nc54)[C@H](O)[C@@H]3OP(=O)(S)OC[C@H]3O[C@@H](n4ccc(N)nc4=O)[C@H](O)[C@@H]3OP(=O)(S)OC[C@H]3O[C@@H](n4ccc(=O)[nH]c4=O)[C@H](O)[C@@H]3OP(=O)(S)OC[C@H]3O[C@@H](n4ccc(=O)[nH]c4=O)[C@H](O)[C@@H]3OP(=O)(S)OCC(O)COP(=O)(S)O[C@H]3[C@@H](O)[C@H](n4ccc(=O)[nH]c4=O)O[C@@H]3COP(=O)(S)O[C@H]3[C@@H](O)[C@H](n4ccc(=O)[nH]c4=O)O[C@@H]3COP(=O)(S)O[C@H]3[C@@H](O)[C@H](n4ccc(N)nc4=O)O[C@@H]3COP(=O)(S)O[C@H]3[C@@H](O)[C@H](n4ccc5c(=O)[nH]c(N)nc54)O[C@@H]3COP(=O)(S)O[C@H]3[C@@H](O)[C@H](n4cnc5c(N)nc(N)nc54)O[C@@H]3COP(=O)(S)O[C@H]3[C@@H](O)[C@H](n4ccc5c(=O)[nH]c(N)nc54)O[C@@H]3COP(=O)(S)O[C@H]3[C@@H](O)[C@H](n4ccc(=O)[nH]c4=O)O[C@@H]3COP(=O)(S)O[C@H]3[C@@H](O)[C@H](n4ccc(N)nc4=O)O[C@@H]3COP(=O)(S)O[C@H]3[C@@H](O)[C@H](n4ccc5c(=O)[nH]c(N)nc54)O[C@@H]3COP(=O)(S)O[C@H]3[C@@H](O)[C@H](n4ccc(N)nc4=O)O[C@@H]3COP(=O)(S)O[C@H]3[C@@H](O)[C@H](n4cnc5c(N)ncnc54)O[C@@H]3CO)[C@H]2O)c(=O)n1 (stereo partly specified) | 188 | 2240
